# Data as given in ChEMBL document CHEMBL5058577, “EUbOPEN Chemogenomics Library 2 (Multiplex)” (2022).
# Test system: Fibroblast
# Assay: Multiplex assay against human fibroblast
# Assay type: toxicity, cell-based
# Summary of the method: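 Imaging took place on a CQ1 microscope at 37°C and 5% CO2 once compound had been added to live cells stained at seeding with Hoechst33342, BioTracker Green Microtubule Cytoskeleton Dye, MitoTracker Red and Annexin V Alexa Fluor 680. CellPathfinder machine-learning gating classed cells as Hoechst high-intensity objects or normal cells, classed normal cells as having healthy, pyknosed or fragmented nuclei, and classed pyknosed cells as mitotic or apoptotic. Tubulin, mitochondrial-mass and membrane-permeability phenotypes are per cents of the healthy-nucleus cells.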
# [1] = 12 h, 1 µM, compound concentration 1 uM, replicate 1
# [2] = 12 h, 1 µM, compound concentration 1 uM, replicate 2
# [3] = 12 h, 10 µM, compound concentration 10 uM, replicate 1
# [4] = 12 h, 10 µM, compound concentration 10 uM, replicate 2
# [5] = 24 h, 1 µM, compound concentration 1 uM, replicate 1
# [6] = 24 h, 1 µM, compound concentration 1 uM, replicate 2
# [7] = 24 h, 10 µM, compound concentration 10 uM, replicate 1
# [8] = 24 h, 10 µM, compound concentration 10 uM, replicate 2
# [9] = 48 h, 1 µM, compound concentration 1 uM, replicate 1
# [10] = 48 h, 1 µM, compound concentration 1 uM, replicate 2
# [11] = 48 h, 10 µM, compound concentration 10 uM, replicate 1
# [12] = 48 h, 10 µM, compound concentration 10 uM, replicate 2
smiles,measurement,setting,value
COc1cccc2c1c(NS(=O)(=O)c1ccc(Cl)s1)nn2Cc1cccc(CNC(=O)C(C)(C)O)c1,Population Apoptotic (%),[1],43%
same,Population Fragmented Nuclei (%),[1],16%
same,Population Healthy Nuclei (%),[1],66%
same,Population Hoechst High Intensity Objects (%),[1],0%
same,Population Membrane Permeable-Phenotype (%),[1],1%
same,Population Mitochondria Different-Phenotype (%),[1],2%
same,Population Mitotic Cells (%),[1],56%
same,Population Normal (%),[1],99%
same,Population Pyknosed Nuclei (%),[1],17%
same,Population Tubulin-Different-Phenotype (%),[1],27%
same,Total Cell Count,[1],134
same,Population Apoptotic (%),[2],33%
same,Population Fragmented Nuclei (%),[2],26%
same,Population Healthy Nuclei (%),[2],54%
same,Population Membrane Permeable-Phenotype (%),[2],4%
same,Population Mitochondria Different-Phenotype (%),[2],1%
same,Population Mitotic Cells (%),[2],66%
same,Population Normal (%),[2],100%
same,Population Pyknosed Nuclei (%),[2],18%
same,Population Tubulin-Different-Phenotype (%),[2],18%
same,Total Cell Count,[2],112
same,Population Apoptotic (%),[3],42%
same,Population Fragmented Nuclei (%),[3],13%
same,Population Healthy Nuclei (%),[3],72%
same,Population Hoechst High Intensity Objects (%),[3],2%
same,Population Membrane Permeable-Phenotype (%),[3],1%
same,Population Mitochondria Different-Phenotype (%),[3],11%
same,Population Mitotic Cells (%),[3],57%
same,Population Normal (%),[3],97%
same,Population Pyknosed Nuclei (%),[3],13%
same,Population Tubulin-Different-Phenotype (%),[3],37%
same,Total Cell Count,[3],211
same,Population Apoptotic (%),[4],41%
same,Population Fragmented Nuclei (%),[4],24%
same,Population Healthy Nuclei (%),[4],55%
same,Population Hoechst High Intensity Objects (%),[4],7%
same,Population Membrane Permeable-Phenotype (%),[4],7%
same,Population Mitochondria Different-Phenotype (%),[4],4%
same,Population Mitotic Cells (%),[4],58%
same,Population Normal (%),[4],92%
same,Population Pyknosed Nuclei (%),[4],19%
same,Population Tubulin-Different-Phenotype (%),[4],55%
same,Total Cell Count,[4],174
same,Population Apoptotic (%),[5],55%
same,Population Fragmented Nuclei (%),[5],19%
same,Population Healthy Nuclei (%),[5],68%
same,Population Hoechst High Intensity Objects (%),[5],2%
same,Population Membrane Permeable-Phenotype (%),[5],2%
same,Population Mitochondria Different-Phenotype (%),[5],3%
same,Population Mitotic Cells (%),[5],44%
same,Population Normal (%),[5],97%
same,Population Pyknosed Nuclei (%),[5],12%
same,Population Tubulin-Different-Phenotype (%),[5],28%
same,Total Cell Count,[5],144
same,Population Apoptotic (%),[6],50%
same,Population Fragmented Nuclei (%),[6],28%
same,Population Healthy Nuclei (%),[6],49%
same,Population Hoechst High Intensity Objects (%),[6],1%
same,Population Membrane Permeable-Phenotype (%),[6],7%
same,Population Mitochondria Different-Phenotype (%),[6],5%
same,Population Mitotic Cells (%),[6],50%
same,Population Normal (%),[6],98%
same,Population Pyknosed Nuclei (%),[6],22%
same,Population Tubulin-Different-Phenotype (%),[6],35%
same,Total Cell Count,[6],110
same,Population Apoptotic (%),[7],48%
same,Population Fragmented Nuclei (%),[7],11%
same,Population Healthy Nuclei (%),[7],74%
same,Population Hoechst High Intensity Objects (%),[7],2%
same,Population Membrane Permeable-Phenotype (%),[7],1%
same,Population Mitochondria Different-Phenotype (%),[7],7%
same,Population Mitotic Cells (%),[7],52%
same,Population Normal (%),[7],97%
same,Population Pyknosed Nuclei (%),[7],13%
same,Population Tubulin-Different-Phenotype (%),[7],30%
same,Total Cell Count,[7],190
same,Population Apoptotic (%),[8],50%
same,Population Fragmented Nuclei (%),[8],22%
same,Population Healthy Nuclei (%),[8],55%
same,Population Hoechst High Intensity Objects (%),[8],8%
same,Population Membrane Permeable-Phenotype (%),[8],6%
same,Population Mitochondria Different-Phenotype (%),[8],2%
same,Population Mitotic Cells (%),[8],50%
same,Population Normal (%),[8],92%
same,Population Pyknosed Nuclei (%),[8],22%
same,Population Tubulin-Different-Phenotype (%),[8],48%
same,Total Cell Count,[8],175
same,Population Apoptotic (%),[9],62%
same,Population Fragmented Nuclei (%),[9],21%
same,Population Healthy Nuclei (%),[9],66%
same,Population Hoechst High Intensity Objects (%),[9],5%
same,Population Membrane Permeable-Phenotype (%),[9],1%
same,Population Mitochondria Different-Phenotype (%),[9],5%
same,Population Mitotic Cells (%),[9],37%
same,Population Normal (%),[9],94%
same,Population Pyknosed Nuclei (%),[9],12%
same,Population Tubulin-Different-Phenotype (%),[9],30%
same,Total Cell Count,[9],135
same,Population Apoptotic (%),[10],75%
same,Population Fragmented Nuclei (%),[10],26%
same,Population Healthy Nuclei (%),[10],60%
same,Population Hoechst High Intensity Objects (%),[10],2%
same,Population Membrane Permeable-Phenotype (%),[10],8%
same,Population Mitochondria Different-Phenotype (%),[10],3%
same,Population Mitotic Cells (%),[10],25%
same,Population Normal (%),[10],97%
same,Population Tubulin-Different-Phenotype (%),[10],55%
same,Total Cell Count,[10],99
same,Population Apoptotic (%),[11],63%
same,Population Fragmented Nuclei (%),[11],13%
same,Population Healthy Nuclei (%),[11],73%
same,Population Hoechst High Intensity Objects (%),[11],5%
same,Population Membrane Permeable-Phenotype (%),[11],3%
same,Population Mitochondria Different-Phenotype (%),[11],10%
same,Population Mitotic Cells (%),[11],36%
same,Population Normal (%),[11],94%
same,Population Pyknosed Nuclei (%),[11],12%
same,Population Tubulin-Different-Phenotype (%),[11],40%
same,Total Cell Count,[11],187
same,Population Apoptotic (%),[12],51%
same,Population Fragmented Nuclei (%),[12],33%
same,Population Healthy Nuclei (%),[12],49%
same,Population Hoechst High Intensity Objects (%),[12],6%
same,Population Mitochondria Different-Phenotype (%),[12],4%
same,Population Mitotic Cells (%),[12],48%
same,Population Normal (%),[12],93%
same,Population Pyknosed Nuclei (%),[12],17%
same,Population Tubulin-Different-Phenotype (%),[12],43%
